From ChEMBL document CHEMBL4823320, “SAR of novel benzothiazoles targeting an allosteric pocket of DENV and ZIKV NS2B/NS3 proteases” (Bioorg Med Chem, 2021)

Experiments:
[1] = target: Nonstructural protein 3 (Zika virus) (UniProt A0A024AXB9); assay: Inhibition of ZIKV NS2B-NS3 protease expressed in Escherichia coli BL21(DE3) using Boc-Gly-Arg-Arg-AMC as substrate at 20 uM by FRET assay
Outline: (§1)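 His-tagged NS2B/NS3 protease, purified by Ni affinity and size exclusion, in 50 mM Tris pH 9.0, 20% glycerol, 1 mM CHAPS with 100 µM Boc-Gly-Arg-Arg-AMC. Fluorescence is read every 30 s for 10 min at 25 °C. Percent inhibition is at a single inhibitor concentration of 20, 100 or 200 µM; ≥3 independent measurements.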

Genome polyprotein = Genome polyprotein (dengue virus type 2, UniProt P29990); assay: Inhibition of DENV2 NS2B-NS3 protease expressed in Escherichia coli BL21(DE3) using Boc-Gly-Arg-Arg-AMC as substrate by FRET assay
Outline: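 Recombinant His-tagged NS2B/NS3 protease, expressed in E. coli BL21-Gold (DE3) (1 mM IPTG, 20 °C, 16 h) and purified by Ni affinity and size exclusion. Assayed in 50 mM Tris pH 9.0, 20% glycerol, 1 mM Chaps, with 100 μM Boc-Gly-Arg-Arg-AMC. Fluorescence read every 30 s for 10 min at 25 °C; inhibitor 0.01–100 μM. IC50 from a four-parameter fit of hydrolysis rate; ≥3 independent experiments.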

Nonstructural protein 3 = Nonstructural protein 3 (Zika virus, UniProt A0A024AXB9); assay: Inhibition of ZIKV NS2B-NS3 protease expressed in Escherichia coli BL21(DE3) using Boc-Gly-Arg-Arg-AMC as substrate by FRET assay
Outline: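 His-tagged ZIKV NS2B/NS3 protease in 50 mM Tris pH 9.0, 20% glycerol, 1 mM CHAPS with 100 µM Boc-Gly-Arg-Arg-AMC. Dilution series 0.01–100 µM, read every 30 s for 10 min at 25 °C. IC50 from a four-parameter fit of hydrolysis rate; mean ± SD of ≥3 independent measurements.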

[2] = target: Genome polyprotein (dengue virus type 2) (UniProt P29990); assay: Inhibition of DENV2 NS2B-NS3 protease expressed in Escherichia coli BL21(DE3) using Boc-Gly-Arg-Arg-AMC as substrate at 20 uM by FRET assay; outline: as §1
[3] = target: Urokinase-type plasminogen activator (Homo sapiens) (UniProt P00749); assay: Inhibition of Urokinase plasminogen activator (unknown origin) assessed as residual enzyme activity at 20 uM by FRET assay relative to control
Outline: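 Urokinase plasminogen activator in 50 mM Tris pH 7.4, 50 mM NaCl, 0.5 mM EDTA with 240 µM Z-Gly-Gly-Arg-AMC. Compound at 20 µM, read every 30 s for 10 min at 25 °C. Residual activity is relative to DMSO control; mean ± SD, ≥3 independent measurements.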

[4] = Inhibition of Rhodesain (unknown origin) assessed as residual enzyme activity at 20 uM by FRET assay relative to control
Outline: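 Compound at 20 µM, fluorescence read every 30 s for 10 min at 25 °C. Residual activity is relative to DMSO control; mean ± SD, ≥3 independent measurements.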

[5] = target: Chymotrypsin (Homo sapiens) (UniProt Q99895+P17538+P40313+Q6GPI1); assay: Inhibition of Chymotrypsin (unknown origin) assessed as residual enzyme activity at 20 uM by FRET assay relative to control; format: protein assay
Outline: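 α-Chymotrypsin in 50 mM Tris pH 8.0, 100 mM NaCl with Succ-Leu-Tyr-AMC. Compound at 20 µM, read every 30 s for 10 min at 25 °C. Residual activity is relative to DMSO control; mean ± SD, ≥3 independent measurements.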

[6] = test system: Severe acute respiratory syndrome coronavirus 2; assay: Inhibition of SARS-CoV-2 Main protease assessed as residual enzyme activity at 20 uM by FRET assay relative to control
Outline: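 Compound at 20 μM; fluorescence read every 30 s for 10 min at 25 °C. Residual activity expressed relative to DMSO control; mean of ≥3 independent measurements.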

[7] = target: T1, Sortase A (Staphylococcus aureus) (UniProt Q9S446); assay: Inhibition of staphylococcus aureus Sortase A protease assessed as residual enzyme activity at 20 uM by FRET assay relative to control
T1 sequence (whole entry): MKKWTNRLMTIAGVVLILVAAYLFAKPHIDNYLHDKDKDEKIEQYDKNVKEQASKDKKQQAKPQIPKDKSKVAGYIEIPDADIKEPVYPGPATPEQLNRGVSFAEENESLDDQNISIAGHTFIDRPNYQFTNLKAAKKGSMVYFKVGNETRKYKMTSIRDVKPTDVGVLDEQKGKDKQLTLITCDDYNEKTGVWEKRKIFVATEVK
Outline: (§2)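 Compound at 20 µM, read every 30 s for 10 min at 25 °C. Residual activity is relative to DMSO control; mean ± SD, ≥3 independent measurements.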

Trypsin (Homo sapiens) = Trypsin (Homo sapiens) (UniProt P07477+P07478+P35030); assay: Inhibition of Trypsin (unknown origin) assessed as residual enzyme activity at 20 uM by FRET assay relative to control; format: protein assay
Outline: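 Trypsin in 50 mM Tris pH 8.0, 100 mM NaCl, 5 mM EDTA with 40 µM Z-Phe-Arg-AMC. Compound at 20 µM, read every 30 s for 10 min at 25 °C. Residual activity is relative to DMSO control; mean ± SD, ≥3 independent measurements.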

[8] = target: Prothrombin (Homo sapiens) (UniProt P00734); assay: Inhibition of Thrombin (unknown origin) assessed as residual enzyme activity at 20 uM by FRET assay relative to control; outline: as §2
[9] = Chemical stability of compound in tris assay buffer at pH 9 measured after 20 hrs by HPLC/MS analysis; format: physicochemical; settings: pH 9, 20 h
Outline: (§3)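 Compound incubated in protease assay buffer (Tris pH 9.0) under simulated assay conditions and analysed by HPLC/MS after 15 min, 90 min and 20 h. Stability is the compound peak integral in the 210 nm UV trace as a proportion of the total integral.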

[10] = Chemical stability of compound in tris assay buffer at pH 9 measured after 15 mins by HPLC/MS analysis; format: physicochemical; settings: pH 9, 0.25 h; outline: as §3
[11] = Chemical stability of compound in cell culture conditions at pH 7.4 HEPES buffer measured after 15 mins by HPLC/MS analysis; format: physicochemical; settings: read-out: Stabilty
Outline: (§4)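 Compound incubated under simulated cell-assay conditions (HEPES pH 7.4) and analysed by HPLC/MS after 15 min, 90 min and 20 h. Stability is the compound peak integral in the 210 nm UV trace as a fraction of the total integral.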

[12] = Chemical stability of compound in tris assay buffer at pH 9 measured after 90 mins by HPLC/MS analysis; format: physicochemical; settings: pH 9, 1.5 h; outline: as §3
[13] = Chemical stability of compound in cell culture conditions at pH 7.4 HEPES buffer measured after 20 hrs by HPLC/MS analysis; format: physicochemical; settings: read-out: Stabilty; outline: as §4
[14] = Chemical stability of compound in cell culture conditions at pH 7.4 HEPES buffer measured after 90 mins by HPLC/MS analysis; format: physicochemical; settings: read-out: Stabilty; outline: as §4

Row | SMILES | IC50 (Genome polyprotein) | IC50 (Nonstructural protein 3) | inhibition [2] | other results
1 | O=C(Nc1nc2cc(O)c(O)cc2s1)c1ccc(Cl)c(Cl)c1 | 4.86 µM |  |  | inhibition [1]: 39%
2 | O=C(N[C@@H](Cc1ccc(O)cc1)C(=O)Nc1nc2cc(O)c(O)cc2s1)c1ccccc1 |  | 4.59 µM | 63% | 
3 | O=C(Nc1nc2cc(O)c(O)cc2s1)C(c1ccc(Cl)cc1)c1ccc(Cl)cc1 |  | 0.96 µM | 58% | 
4 | Cc1ccc(S(=O)(=O)N[C@@H](Cc2ccccc2)C(=O)Nc2nc3cc(O)c(O)cc3s2)cc1 |  | 3.66 µM | 33% | 
5 | Cc1ccc(S(=O)(=O)N2CCC[C@@H]2C(=O)Nc2nc3cc(O)c(O)cc3s2)cc1 |  |  |  | Activity [3]: 100%; Activity [4]: 93%; Activity [5]: 100%; Activity [6]: 94%; Activity [7]: 83%; Activity (Trypsin (Homo sapiens)): 96%; Activity [8]: 97%
6 | Cc1ccc(S(=O)(=O)N[C@H](C(=O)Nc2nc3cc(O)c(O)cc3s2)C(C)(C)C)cc1 |  | 5.74 µM | 44% | 
7 | CC[C@H](C)[C@H](NS(=O)(=O)c1ccc(C)cc1)C(=O)Nc1nc2cc(O)c(O)cc2s1 |  | 5.35 µM | 33% | 
8 | O=C(Nc1ccccc1)[C@@H]1CCCN1C(=O)c1ccc2cc(O)c(O)cc2c1 |  |  | 9% | inhibition [1]: 42%
9 | O=[N+]([O-])c1ccc2nc(NC(=S)Nc3ccc(I)cc3)sc2c1 | 11.2 µM | 6.51 µM |  | 
10 | Cc1ccc(S(=O)(=O)NC(CSCc2ccccc2)C(=O)Nc2nc3cc(O)c(O)cc3s2)cc1 (single isomer, unassigned) |  | 2.13 µM | 57% | 
11 | O=C(Nc1nc2cc(O)c(O)cc2s1)c1ccc(Cl)cc1 | 5.97 µM | 6.66 µM |  | 
12 | O=C(Nc1ccccc1)[C@@H]1CCCN1C(=O)c1cc2cc(O)c(O)cc2[nH]1 |  |  | 36% | inhibition [1]: 44%
13 | O=C(CN(C(=O)c1ccccc1)c1ccccc1)Nc1nc2cc(O)c(O)cc2s1 |  | 2.07 µM | 56% | 
14 | O=C(Nc1nc2cc(O)c(O)cc2s1)c1ccc(-c2ccccc2)cc1 | 7.8 µM | 1.22 µM |  | 
15 | O=C(Nc1ccc(I)cc1)c1nc2cc(O)c(O)cc2s1 | 2.48 µM | 1.3 µM |  | 
16 | O=C(Nc1ccccc1)[C@@H]1CCCCN1C(=O)c1cc2cc(O)c(O)cc2o1 | 4.73 µM | 2.9 µM |  | Activity [3]: 94%; Activity [4]: 90%; Activity [5]: 77%; Activity [6]: 57%; Activity [7]: 74%; Activity (Trypsin (Homo sapiens)): 95%; Activity [8]: 93%
17 | O=C(C[C@H](NC(=O)c1ccccc1)C(=O)Nc1nc2cc(O)c(O)cc2s1)Nc1ccccc1 | 9.95 µM | 5.48 µM |  | 
18 | O=C(Nc1ccccc1)[C@@H]1CCCN1C(=O)c1cc2cc(O)c(O)cc2o1 | 6.43 µM | 2.43 µM |  | Activity [3]: 82%; Stabilty [9]: 83%; Activity [4]: 93%; Stabilty [10]: 83%; remaining at 0.25 h [11]: 95%; Activity [5]: 78%; Activity [6]: 99%; Activity [7]: 81%; Stabilty [12]: 83%; remaining at 20 h [13]: 95%; remaining at 1.5 h [14]: 95%; Activity (Trypsin (Homo sapiens)): 88%; Activity [8]: 81%

Row | SMILES | IC50 (Genome polyprotein) | IC50 (Nonstructural protein 3) | inhibition [2] | other results
19 | Cc1ccc(S(=O)(=O)N[C@@H](C)C(=O)Nc2nc3cc(O)c(O)cc3s2)cc1 |  | 6.48 µM | 39% | 
20 | O=C(CCNC(=O)c1ccccc1)Nc1nc2cc(O)c(O)cc2s1 |  |  | 23% | inhibition [1]: 38%
21 | O=C(O)C[C@H](NC(=O)c1ccccc1)C(=O)Nc1nc2cc(O)c(O)cc2s1 |  |  | 32% | inhibition [1]: 45%
22 | O=C(Nc1nc2ccc([N+](=O)[O-])cc2s1)c1ccc(I)cc1 |  |  | 36% | inhibition [1]: 49%
23 | O=C(Nc1ccccc1)[C@@H]1CCCN1C(=O)c1nc2cc(O)c(O)cc2s1 | 11.6 µM | 4 µM |  | 
24 | O=C(Nc1ccccc1)[C@@H]1CCCN1C(=O)c1cnc2cc(O)c(O)cc2c1 |  |  | 23% | inhibition [1]: 44%
25 | CCN(CC)C(=O)C[C@H](NC(=O)c1ccccc1)C(=O)Nc1nc2cc(O)c(O)cc2s1 |  |  | 16% | inhibition [1]: 13%
26 | O=C(Nc1ccccc1)c1nc2cc(O)c(O)cc2s1 | 27 µM | 9.19 µM |  | Stabilty [9]: 88%; Stabilty [10]: 95%; remaining at 0.25 h [11]: 95%; Stabilty [12]: 94%; remaining at 20 h [13]: 95%; remaining at 1.5 h [14]: 95%
27 | O=C(Nc1nc2cc(O)c(O)cc2s1)c1ccccc1 | 27 µM | 9.19 µM |  | Activity [3]: 100%; Stabilty [9]: 83%; Activity [4]: 91%; Stabilty [10]: 67%; remaining at 0.25 h [11]: 95%; Activity [5]: 77%; Activity [6]: 90%; Activity [7]: 57%; Stabilty [12]: 61%; remaining at 20 h [13]: 95%; remaining at 1.5 h [14]: 95%; Activity (Trypsin (Homo sapiens)): 80%; Activity [8]: 75%
28 | O=C(Nc1ccccc1)[C@@H]1CCCN1C(=O)c1cc2c(O)cc(O)cc2o1 | 27.7 µM | 20.1 µM |  | 
29 | Cc1ccc(S(=O)(=O)N[C@H](C)C(=O)Nc2nc3cc(O)c(O)cc3s2)cc1 |  |  | 14% | inhibition [1]: 26%
30 | Cc1ccc(C(=O)Nc2nc3cc(O)c(O)cc3s2)cc1 | 6.39 µM | 15.4 µM |  | 
31 | O=C(Nc1ccccc1)[C@@H]1CCCN1C(=O)c1cc2cc(O)c(O)cc2s1 | 4.01 µM | 3.43 µM |  | 
32 | O=C(Nc1ccccc1)c1cc2cc(O)c(O)cc2s1 | 2.73 µM | 1.59 µM |  | 
33 | O=C(Nc1nc2cc(O)c(O)cc2s1)C(c1ccc(O)cc1)c1ccc(O)cc1 |  |  | 45% | inhibition [1]: 54%
34 | O=C(Nc1ccccc1)c1cc2cc(O)c(O)cc2[nH]1 | 6.9 µM | 3.44 µM |  | 
35 | O=C(Nc1ccccc1)c1cnc2cc(O)c(O)cc2c1 | 3.63 µM | 6.38 µM |  | 
